One block for each molecule: values may come before it.
Tests used:
[1] = Melting temperature by Thermofluor; assay type: physicochemical, Homo sapiens; settings: R65W vs WT HsCia1
HsCia2a = assay: Affinity copurification of HsCia1 with HsCia2a; assay type: binding, Homo sapiens; settings: strep-tagged HsCia1 bait, HsCia2a prey
Procedure, shortened: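 Recombinant human Cia1, wild-type or R65A variant, carries the strep tag as bait. Human Cia2a is the prey. Copurified proteins are compared between the two bait forms. Uncropped gels, including input samples and controls, accompany the analysis.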

Cia1 = settings: via C-terminal tryptophan; ref [26]; cited from earlier work
CtCia1-Cia2 = assay: Affinity copurification of ScMet18 with CtCia1-Cia2; assay type: binding, Chaetomium thermophilum

Molecule: Hs R65WCia1: human Cia1 pathogenic variant implicated in a fatal neuromuscular disorder
thermostability of HsCia1 [1]: without impacting Cia1’s thermostability
thermostability of HsCia1 ([1]; listed as R65W HsCia1): did not affect the stability of HsCia1 in vitro
interaction with HsCia2a (HsCia2a): strongly disrupted

Molecule: Viperin: CIA client
binding to Cia1 (Cia1): binds Cia1 via Viperin’s C-terminal tryptophan

binding to CtCia1-Cia2 (CtCia1-Cia2): can bind to CtCia1-Cia2
B1: ScMet18: S. cerevisiae Met18 with N-terminal His6-SUMO tag (protein)
chain: MTPDELNSAVVTFMANLNIDDSKANETASTVTDSIVHRSIKLLEVVVALKDYFLSENEVERKKALTCLTTILAKTPKDHLSKNECSVIFQFYQSKLDDQALAKEVLEGFAALAPMKYVSINEIAQLLRLLLDNYQQGQHLASTRLWPFKILRKIFDRFFVNGSSTEQVKRINDLFIETFLHVANGEKDPRNLLLSFALNKSITSSLQNVENFKEDLFDVLFCYFPITFKPPKHDPYKISNQDLKTALRSAITATPLFAEDAYSNLLDKLTASSPVVKNDTLLTLLECVRKFGGSSILENWTLLWNALKFEIMQNSEGNENTLLNPYNKDQQSDDVGQYTNYDACLKIINLMALQLYNFDKVSFEKFFTHVLDELKPNFKYEKDLKQTCQILSAIGSGNVEIFNKVISSTFPLFLINTSEVAKLKLLIMNFSFFVDSYIDLFGRTSKESLGTPVPNNKMAEYKDEIIMILSMALTRSSKAEVTIRTLSVIQFTKMIKMKGFLTPEEVSLIIQYFTEEILTDNNKNIYYACLEGLKTISEIYEDLVFEISLKKLLDLLPDCFEEKIRVNDEENIHIETILKIILDFTTSRHILVKESITFLATKLNRVAKISKSREYCFLLISTIYSLFNNNNQNENVLNEEDALALKNAIEPKLFEIITQESAIVSDNYNLTLLSNVLFFTNLKIPQAAHQEELDRYNELFISEGKIRILDTPNVLAISYAKILSALNKNCQFPQKFTVLFGTVQLLKKHAPRMTETEKLGYLELLLVLSNKFVSEKDVIGLFDWKDLSVINLEVMVWLTKGLIMQNSLESSEIAKKFIDLLSNEEIGSLVSKLFEVFVMDISSLKKFKGISWNNNVKILYKQKFFGDIFQTLVSNYKNTVDMTIKCNYLTALSLVLKHTPSQSVGPFINDLFPLLLQALDMPDPEVRVSALETLKDTTDKHHTLITEHVSTIVPLLLSLSLPHKYNSVSVRLIALQLLEMITTVVPLNYCLSYQDDVLSALIPVLSDKKRIIRKQCVDTRQVYYELGQIPFE
modifications: left off: His6, N-terminal, state not stated | SUMO, N-terminal, state not stated

Reference: paper PMC11974842 (bioRxiv, 2025)
